Results from ChEMBL document CHEMBL2434856, “Synthesis and in vitro and in vivo evaluation of antimalarial polyamines” (Eur J Med Chem, 2013).
Activity calls are given as the source filed them. No cut-off for these calls is given here.

Legend:
[1] = Selectivity index, ratio of IC50 for rat L6 cells to IC50 for erythrocytic stage of chloroquine and pyrimethamine-resistant Plasmodium falciparum K1; assay type: toxicity, cell-based; conditions: read-out: Ratio IC50
Outline: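 Selectivity index calculated as the IC50 against rat L6 skeletal myoblasts divided by the IC50 against the erythrocytic stage of P. falciparum K1, both in µM. Chloroquine served as the positive control in the parasite assay. IC50 values are means of duplicate assays.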

[2] = system: Plasmodium falciparum; assay: Antimalarial activity against erythrocytic stage of chloroquine and pyrimethamine-resistant Plasmodium falciparum K1; assay type: functional, organism-based
Outline: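 P. falciparum K1 (chloroquine- and pyrimethamine-resistant), erythrocytic stage, growth inhibition read as IC50 in µM. Chloroquine served as the positive control. Values are means of duplicate assays.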

[3] = system: L6; assay: Cytotoxicity against rat L6 cells; assay type: cell-based
Outline: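 Rat skeletal myoblast L6 cell line, tested alongside the P. falciparum K1 assay so that a selectivity index (IC50 L6 / IC50 Pf) could be derived. Read-out is IC50 in µM, reported as the mean of duplicate assays.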

[4] = system: Mus musculus; assay: Acute toxicity in NMRI mouse infected with GFP-transfected Plasmodium berghei ANKA at 100 mg/kg, ip; assay type: organism-based; design: dose 100 mg/kg, route intraperitoneal; conditions: in vivo
[5] = system: Plasmodium berghei; assay: Antimalarial activity against GFP-transfected Plasmodium berghei ANKA infected in NMRI mouse assessed as reduction of parasitaemia at 20 mg/kg, ip qd for 4 days
[6] = system: Plasmodium berghei; assay: Antimalarial activity against GFP-transfected Plasmodium berghei ANKA infected in NMRI mouse assessed as increase of mean survival time at 20 mg/kg, ip qd for 4 days
[7] = system: Mus musculus; assay: Acute toxicity in NMRI mouse infected with GFP-transfected Plasmodium berghei ANKA at 150 mg/kg, ip; assay type: organism-based; design: dose 150 mg/kg, route intraperitoneal; conditions: in vivo
[8] = system: Plasmodium berghei; assay: Antimalarial activity against GFP-transfected Plasmodium berghei ANKA infected in NMRI mouse assessed as reduction of parasitaemia at 30 mg/kg, ip qd for 4 days; design: scale not given: the % may be the effect or the level left; conditions: route intraperitoneal
[9] = system: Plasmodium berghei; assay: Antimalarial activity against GFP-transfected Plasmodium berghei ANKA infected in NMRI mouse assessed as increase of mean survival time at 30 mg/kg, ip qd for 4 days
[10] = system: Plasmodium berghei; assay: Antimalarial activity against GFP-transfected Plasmodium berghei ANKA infected in NMRI mouse assessed as reduction of parasitaemia at 50 mg/kg, ip qd for 4 days
[11] = system: Plasmodium berghei; assay: Antimalarial activity against GFP-transfected Plasmodium berghei ANKA infected in NMRI mouse assessed as increase of mean survival time at 50 mg/kg, ip qd for 4 days

SMILES | selectivity ratio [1] | IC50 [2] | IC50 [3] | also measured
CC(C)(C)OC(=O)N(CCCCCCCCCCCCN(CCCNC(=O)c1ccccc1O)C(=O)OC(C)(C)C)CCCNC(=O)c1ccccc1O | 186 | 0.5 µM | 93 µM | –
COc1ccc(OC)c(CCC(=O)NCCCN(CCCCCCCCCCCCN(CCCNC(=O)CCc2cc(OC)ccc2OC)C(=O)OC(C)(C)C)C(=O)OC(C)(C)C)c1 | 13 | 0.18 µM | 2.3 µM | –
CC(C)(C)OC(=O)N(CCCCCCCCN(CCCNC(=O)Cc1ccccc1O)C(=O)OC(C)(C)C)CCCNC(=O)Cc1ccccc1O | 22 | 0.73 µM | 16 µM | –
CC(C)(C)OC(=O)N(CCCCCCCCCCCCN(CCCNC(=O)Cc1ccccc1)C(=O)OC(C)(C)C)CCCNC(=O)Cc1ccccc1 | 32 | 0.26 µM | 8.2 µM | –
COc1ccc(OC)c(CC(=O)NCCCN(CCCCCCCCCCCCN(CCCNC(=O)Cc2cc(OC)ccc2OC)C(=O)OC(C)(C)C)C(=O)OC(C)(C)C)c1 | 14 | 0.16 µM | 2.2 µM | –
COc1ccccc1CC(=O)NCCCNCCCCCCCCCCCCNCCCNC(=O)Cc1ccccc1OC | 269 | 0.078 µM | 21 µM | –
O=C(NCCCNCCCCCCCCCCCCNCCCNC(=O)c1ccccc1)c1ccccc1 | 43 | 0.16 µM | 6.9 µM | –
COc1ccc(OC)c(CC(=O)NCCCNCCCCCCCCCCCCNCCCNC(=O)Cc2cc(OC)ccc2OC)c1 | 121 | 0.19 µM | 23 µM | –
O=C(CCc1ccccc1O)NCCCNCCCCCCCCCCCCNCCCNC(=O)CCc1ccccc1O | 6530 | 0.0095 µM | 62 µM | –
O=C(CCc1ccccc1)NCCCNCCCCNCCCNC(=O)CCc1ccccc1 | 910 | 0.1 µM | 91 µM | –
CC(C)(C)OC(=O)N(CCCCCCCCCCCCN(CCCNC(=O)CCc1ccccc1)C(=O)OC(C)(C)C)CCCNC(=O)CCc1ccccc1 | 17 | 0.24 µM | 4 µM | –
O=C(Cc1ccccc1)NCCCNCCCCCCCCNCCCNC(=O)Cc1ccccc1 | 4930 | 0.015 µM | 74 µM | Activity [4]: Toxic; Activity [5]: inactive; Activity [6]: inactive
O=C(Cc1ccccc1O)NCCCNCCCCCCCCCCCCNCCCNC(=O)Cc1ccccc1O | 4880 | 0.0086 µM | 42 µM | –
COc1ccc(CCC(=O)NCCCNCCCCNCCCNC(=O)CCc2ccc(OC)c(OC)c2)cc1OC | 160 | 0.46 µM | 73 µM | –
O=C(Cc1ccccc1O)NCCCNCCCCNCCCNC(=O)Cc1ccccc1O | – | – | – | Activity [7]: Toxic; Activity [8]: 27.9%; Activity [9]: inactive
COc1ccccc1CC(=O)NCCCN(CCCCCCCCCCCCN(CCCNC(=O)Cc1ccccc1OC)C(=O)OC(C)(C)C)C(=O)OC(C)(C)C | 5.9 | 0.46 µM | 2.7 µM | –
COc1ccc(OC)c(CC(=O)NCCCNCCCCCCCCNCCCNC(=O)Cc2cc(OC)ccc2OC)c1 | 5080 | 0.012 µM | 61 µM | –
O=C(NCCCNCCCCNCCCNC(=O)c1ccccc1)c1ccccc1 | 200 | 0.45 µM | 89 µM | –
COc1ccc(OC)c(CCC(=O)NCCCNCCCCNCCCNC(=O)CCc2cc(OC)ccc2OC)c1 | 16200 | 0.0061 µM | 99 µM | –

SMILES | selectivity ratio [1] | IC50 [2] | IC50 [3] | also measured
O=C(NCCCNCCCCCCCCCCCCNCCCNC(=O)c1ccccc1O)c1ccccc1O | 6.6 | 0.38 µM | 2.5 µM | –
COc1ccc(OC)c(C(=O)NCCCNCCCCNCCCNC(=O)c2cc(OC)ccc2OC)c1 | 81 | 0.93 µM | 75 µM | –
COc1ccc(CC(=O)NCCCNCCCCCCCCCCCCNCCCNC(=O)Cc2ccc(OC)cc2)cc1 | 95 | 0.2 µM | 19 µM | –
COc1ccc(OC)c(C(=O)NCCCNCCCCCCCCCCCCNCCCNC(=O)c2cc(OC)ccc2OC)c1 | 5.6 | 0.39 µM | 2.2 µM | –
CC(C)(C)OC(=O)N(CCCCCCCCN(CCCNC(=O)Cc1ccccc1)C(=O)OC(C)(C)C)CCCNC(=O)Cc1ccccc1 | 18 | 0.47 µM | 8.6 µM | –
COc1ccc(CCC(=O)NCCCN(CCCCCCCCCCCCN(CCCNC(=O)CCc2ccc(OC)c(OC)c2)C(=O)OC(C)(C)C)C(=O)OC(C)(C)C)cc1OC | 38 | 0.066 µM | 2.5 µM | –
COc1ccc(CC(=O)NCCCN(CCCCCCCCCCCCN(CCCNC(=O)Cc2ccc(OC)cc2)C(=O)OC(C)(C)C)C(=O)OC(C)(C)C)cc1 | 22 | 0.21 µM | 4.7 µM | –
CC(C)(C)OC(=O)N(CCCCCCCCCCCCN(CCCNC(=O)CCc1ccccc1O)C(=O)OC(C)(C)C)CCCNC(=O)CCc1ccccc1O | 28 | 0.13 µM | 3.6 µM | –
COc1ccc(OC)c(CC(=O)NCCCN(CCCCCCCCN(CCCNC(=O)Cc2cc(OC)ccc2OC)C(=O)OC(C)(C)C)C(=O)OC(C)(C)C)c1 | 40 | 0.048 µM | 1.9 µM | –
COc1ccc(CCC(=O)NCCCNCCCCCCCCCCCCNCCCNC(=O)CCc2ccc(OC)c(OC)c2)cc1OC | 803 | 0.071 µM | 57 µM | –
CC(C)(C)OC(=O)N(CCCCCCCCCCCCN(CCCNC(=O)Cc1ccccc1O)C(=O)OC(C)(C)C)CCCNC(=O)Cc1ccccc1O | 59 | 0.17 µM | 10 µM | –
O=C(Cc1ccccc1O)NCCCNCCCCCCCCNCCCNC(=O)Cc1ccccc1O | 42300 | 0.0013 µM | 55 µM | –
O=C(Cc1ccccc1)NCCCNCCCCCCCCCCCCNCCCNC(=O)Cc1ccccc1 | 138 | 0.16 µM | 22 µM | –
COc1ccc(OC)c(C(=O)NCCCN(CCCCCCCCCCCCN(CCCNC(=O)c2cc(OC)ccc2OC)C(=O)OC(C)(C)C)C(=O)OC(C)(C)C)c1 | 10 | 0.18 µM | 1.8 µM | –
O=C(CCc1ccccc1O)NCCCNCCCCNCCCNC(=O)CCc1ccccc1O | 5700 | 0.015 µM | 86 µM | Activity [7]: Non-toxic; Activity [10]: inactive; Activity [11]: inactive
CC(C)(C)OC(=O)N(CCCCCCCCCCCCN(CCCNC(=O)c1ccccc1)C(=O)OC(C)(C)C)CCCNC(=O)c1ccccc1 | 52 | 0.16 µM | 8.3 µM | –
O=C(NCCCNCCCCNCCCNC(=O)c1ccccc1O)c1ccccc1O | 44 | 1.9 µM | 83 µM | –
O=C(CCc1ccccc1)NCCCNCCCCCCCCCCCCNCCCNC(=O)CCc1ccccc1 | 95 | 0.073 µM | 6.9 µM | –
COc1ccc(OC)c(CCC(=O)NCCCNCCCCCCCCCCCCNCCCNC(=O)CCc2cc(OC)ccc2OC)c1 | 59 | 0.11 µM | 6.5 µM | –
